Holding throughout (format): cell-based
Assay [1] deals with T1, RNA polymerase II (Mus musculus) (UniProt P08775+Q8CFI7+P97760+A0A3Q4L2S8+Q80UW8+P61219+P62488+Q923G2+P60898+O08740+Q63871+P62876). The experiment in a line: Inhibition of RNA polymerase II in mouse B16-F1 migrating cells assessed as fold change in Higd1a-RNA stability at 0.1 mM measured by ChIP-seq analysis relative to control cells.
In assay [2] the target is T1, RNA polymerase II (Mus musculus). The experiment in a line: Inhibition of RNA polymerase II in mouse B16-F1 migrating cells assessed as fold change in Tmsb10-RNA stability at 0.1 mM measured by […] analysis relative to control cells.
The target is the same in assay [3]. The assay is described as follows: Inhibition of RNA polymerase II in mouse B16-F1 migrating cells assessed as fold change in Borcs8-RNA stability at 0.1 mM measured by […] analysis relative to control cells. In a few lines:
(§1)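 Mouse B16-F1 melanoma cells grown to confluence on fibronectin in DMEM/10% FCS at 37 °C, 7% CO2. Migration induced by multiple scratches and 3 h incubation; unscratched controls. DRB 0.1 mM added 3 h before lysis. RNA from poly A-selected mRNA was sequenced (RNA-seq, three replicates per DRB group). Fold change computed for DRB-treated migrating vs DRB-treated control cells; cutoffs fold change >1.3, FDR <0.05.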

The target is the same in assay [4]. The experiment in a line: Inhibition of RNA polymerase II in mouse B16-F1 migrating cells assessed as fold change in G6pc3-RNA stability at 0.1 mM measured by ChIP-seq analysis relative to control cells. In a few lines:
as §1

The target is the same in assay [5]. The assay is described as follows: Inhibition of RNA polymerase II in mouse B16-F1 migrating cells assessed as fold change in Uba52-RNA stability at 0.1 mM measured by […] analysis relative to control cells.
For assay [6] the target is unchanged. The assay is described as follows: Inhibition of RNA polymerase II in mouse B16-F1 migrating cells assessed as fold change in Kcnab2-RNA stability at 0.1 mM measured by ChIP-seq analysis relative to control cells. In a few lines:
as §1

Assay [7] has the same target. The assay is described as follows: Inhibition of RNA polymerase II in mouse B16-F1 migrating cells assessed as fold change in Stx8-RNA stability at 0.1 mM measured by […] analysis relative to control cells.
For assay [8] the target is unchanged. The assay is described as follows: Inhibition of RNA polymerase II in mouse B16-F1 migrating cells assessed as fold change in Mtch1-RNA stability at 0.1 mM measured by ChIP-seq analysis relative to control cells.
For assay [9] the target is unchanged. The experiment in a line: Inhibition of RNA polymerase II in mouse B16-F1 migrating cells assessed as fold change in Arf6-RNA stability at 0.1 mM measured by […] analysis relative to control cells.
For assay [10] the target is unchanged. The assay is described as follows: Inhibition of RNA polymerase II in mouse B16-F1 migrating cells assessed as fold change in Tbp-RNA stability at 0.1 mM measured by […] analysis relative to control cells.
Assay [11] shares this target. The assay is described as follows: Inhibition of RNA polymerase II in mouse B16-F1 migrating cells assessed as fold change in Ets1-RNA stability at 0.1 mM measured by […] analysis relative to control cells. In a few lines: as §1
The target is the same in assay [12]. The experiment in a line: Inhibition of RNA polymerase II in mouse B16-F1 migrating cells assessed as fold change in Nek7-RNA stability at 0.1 mM measured by ChIP-seq analysis relative to control cells.
The target of assay [13] is Histone-lysine N-methyltransferase EZH2 (Mus musculus) (UniProt Q61188). The experiment in a line: Inhibition of EZH2 in mouse B16-F1 migrating cells assessed as fold change in H3K27me3-dependent regulated Espnl-mRNA expression at 3 uM measured by […] analysis relative to control cells. In a few lines:
(§2)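 Confluent B16-F1 cells on fibronectin-coated plates were scratched at multiple sites, washed once with DMEM and left to migrate 3 h in growth medium (37 °C, 7% CO2); unscratched cells served as control. GSK343 (3 µM) was added 3 h before lysis. Poly A mRNA was sequenced (RNA-seq), with 5 replicates for untreated and 3 for treated cells. Differential expression was called by linear model with batch correction, at FDR <0.05 and fold change ≥1.3.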

Assay [14] shares this target. The assay is described as follows: Inhibition of EZH2 in mouse B16-F1 migrating cells assessed as fold change in H3K27me3-independent regulated Selenbp1-mRNA expression at 3 uM measured by […] analysis relative to control cells. In a few lines: as §2
Assay [15] has the same target. The assay is described as follows: Inhibition of EZH2 in mouse B16-F1 migrating cells assessed as fold change in H3K27me3-independent regulated Fosl2-mRNA expression at 3 uM measured by […] analysis relative to control cells. In a few lines: as §2
Assay [16] has the same target. The assay is described as follows: Inhibition of EZH2 in mouse B16-F1 migrating cells assessed as fold change in H3K27me3-independent regulated Fam214b-mRNA expression at 3 uM measured by […] analysis relative to control cells. In a few lines: as §2
Assay [17] shares this target. The experiment in a line: Inhibition of EZH2 in mouse B16-F1 migrating cells assessed as fold change in H3K27me3-independent regulated Cep152-mRNA expression at 3 uM measured by ChIP-seq analysis relative to control cells. In a few lines:
as §2

The target is the same in assay [18]. The experiment in a line: Inhibition of EZH2 in mouse B16-F1 migrating cells assessed as fold change in H3K27me3-buffered regulated Tuba4a-mRNA expression at 3 uM measured by […] analysis relative to control cells. In a few lines:
as §2

Assay [19] shares this target. The experiment in a line: Inhibition of EZH2 in mouse B16-F1 migrating cells assessed as fold change in H3K27me3-buffered regulated Ptp4a1-mRNA expression at 3 uM measured by […] analysis relative to control cells. In a few lines:
(§3)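 Confluent B16-F1 cells on fibronectin-coated plates, cultured at 37 °C and 7% CO2, were scratched at multiple sites to induce migration. They were then held 3 h in growth medium containing 3 µM GSK343, with the inhibitor added 3 h before lysis. Unscratched cells served as controls. Poly A mRNA was analysed by RNA-seq (n=3 GSK343, n=5 controls). Linear models removed batch effects, and buffered genes were those altered only under GSK343 (FDR <0.05, fold change >1.3).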

Assay [20] has the same target. The experiment in a line: Inhibition of EZH2 in mouse B16-F1 migrating cells assessed as fold change in H3K27me3-buffered regulated Dzip3-mRNA expression at 3 uM measured by […] analysis relative to control cells. In a few lines:
as §3

The target is the same in assay [21]. The experiment in a line: Inhibition of EZH2 in mouse B16-F1 migrating cells assessed as fold change in H3K27me3-buffered regulated Edrf1-mRNA expression at 3 uM measured by ChIP-seq analysis relative to control cells. In a few lines:
as §3

Assay [22] shares this target. The assay is described as follows: Inhibition of EZH2 in mouse B16-F1 migrating cells assessed as fold change in H3K27me3-buffered regulated Stk10-mRNA expression at 3 uM measured by ChIP-seq analysis relative to control cells. In a few lines: as §2
The target is the same in assay [23]. The experiment in a line: Inhibition of EZH2 in mouse B16-F1 migrating cells assessed as fold change in H3K27me3-buffered regulated Sltm-mRNA expression at 3 uM measured by ChIP-seq analysis relative to control cells. In a few lines: as §2
The target is the same in assay [24]. The assay is described as follows: Inhibition of EZH2 in mouse B16-F1 migrating cells assessed as fold change in H3K27me3-buffered regulated Map3k1-mRNA expression at 3 uM measured by […] analysis relative to control cells. In a few lines: as §3

In ChEMBL document CHEMBL5674883, “The Heterochromatin Landscape in Migrating Cells and the Importance of H3K27me3 for Associated Transcriptome Alterations” (Cells, 2018) one finds log2FC data, which are given here for two compounds.

Sequence of Histone-lysine N-methyltransferase EZH2 (Mus musculus) (Q61188 whole entry): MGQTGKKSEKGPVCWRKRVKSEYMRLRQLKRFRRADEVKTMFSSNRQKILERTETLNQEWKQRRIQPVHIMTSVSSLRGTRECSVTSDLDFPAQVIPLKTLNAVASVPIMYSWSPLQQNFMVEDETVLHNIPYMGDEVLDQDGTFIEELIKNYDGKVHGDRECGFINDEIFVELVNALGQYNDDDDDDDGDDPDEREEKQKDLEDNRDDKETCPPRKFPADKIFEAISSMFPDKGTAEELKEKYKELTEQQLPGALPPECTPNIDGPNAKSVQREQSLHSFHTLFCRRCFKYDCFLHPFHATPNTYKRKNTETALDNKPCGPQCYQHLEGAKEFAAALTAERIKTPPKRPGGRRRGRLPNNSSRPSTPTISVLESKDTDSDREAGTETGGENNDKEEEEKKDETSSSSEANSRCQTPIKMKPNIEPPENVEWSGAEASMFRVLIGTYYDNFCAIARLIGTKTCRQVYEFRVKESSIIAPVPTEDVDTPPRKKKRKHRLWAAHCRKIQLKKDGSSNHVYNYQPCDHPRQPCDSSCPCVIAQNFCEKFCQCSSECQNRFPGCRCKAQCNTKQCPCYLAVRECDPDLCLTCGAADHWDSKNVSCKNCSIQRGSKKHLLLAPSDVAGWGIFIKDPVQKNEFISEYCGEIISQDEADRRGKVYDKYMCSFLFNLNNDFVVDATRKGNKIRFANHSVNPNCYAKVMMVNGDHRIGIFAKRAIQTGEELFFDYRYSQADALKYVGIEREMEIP

With `OC[C@H]1O[C@@H](n2cnc3cc(Cl)c(Cl)cc32)[C@H](O)[C@@H]1O`, the log2FC in [1] is 0.77; in assay [2] it was 0.62; in assay [3], 0.57; in assay [4] it was 0.51; in assay [5], 0.49; in assay [6] it was 0.49. Further, the log2FC in assay [7] is 0.48; in assay [8], 0.46; in [9], -0.51; in assay [10], -0.56; in [11], -0.65; in [12], -0.66.

Regarding `CCCc1cc(C)[nH]c(=O)c1CNC(=O)c1cc(-c2ccnc(N3CCN(C)CC3)c2)cc2c1cnn2C(C)C`, the log2FC in assay [13] is 0.55; in assay [14], 1.01; in assay [15], 0.7; in assay [16], 0.53; in [17], -0.48; in assay [18], 0.42. In addition, the log2FC in [19] is 0.38; in assay [20], -0.4; in assay [21], -0.41; in [22], -0.44; in assay [23] it was -0.45; in assay [24] it was -0.53.
